# Screening data from PubChem BioAssay.
# Most compounds without a hit are left out; they make up all but 2.1% or so of the library.
# Runt-CBFb FRET: blocks binding of human RUNX1 Runt domain to CBFb; Q01196+Q13951; Cerulean-Runt/Venus-CBFb FRET ratio 530/480, 1 h; inhibition, % at 20 µM; 220,000 compounds, 0.46% hits; AID 1496;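 active means inhibition over about 50% at 20 µM in the single-dose screen, limit read from the data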;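 further: 0% = DMSO wells and 100% = excess unlabeled CBFb competitor control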
#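 Measured by: fluorescence energy transfer, 422 nm excitation, 530/480 nm emission; Assay system: Cerulean-Runt domain; Medium: Tris pH 7.5 buffer with BSA; Measure: loss of energy transfer signal; Controls: 5 µM unlabeled CBFb as full-inhibition high control; Incubation: protein complex preformed 1 h, compound exposure 1 h, room temperature, dark.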
# Runt-SMMHC FRET: blocks binding of human RUNX1 Runt domain to CBFb-SMMHC. AID 1434. Cerulean-Runt/Venus-CBFb-SMMHC FRET ratio 530/480, 1 h. 220,000 compounds, 0.74% hits. inhibition, % at 20 µM;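 active means mean inhibition across duplicate retests at 20 µM reaching about 50%, limit read from the data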;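 further: 0% = DMSO wells and 100% = wells with excess untagged CBFb-SMMHC; inhibitors lower the FRET ratio by blocking Runt binding to CBFb-SMMHC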
# RanGTP-Imp inh: disruptors of Ran-importin-beta complex formation – biochemical, FRET, CFP-Ran, YFP-importin-beta, homogeneous, primary screen; cell-free CFP-Ran/YFP-importin-beta FRET ratio; inhibition, % (test concentration not listed); 300,000 compounds, 1.1% hits; AID 2216;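 active means more than half of the replicate wells show a fall in the fluorescence ratio signal beyond about 16%, limit read from the data, passing the limit was not always enough; inconclusive means exactly half of the replicate wells pass the set limit; inactive means fewer than half of replicates pass the limit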;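 further: 0% = DMSO wells and 100% = Ran loaded with GDP instead of GTP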
# FAS-TE inh: inhibitors of human fatty acid synthase thioesterase domain; P49327; recombinant FAS-TE, OMFH fluorogenic substrate, fluorescence endpoint; inhibition, % at 15 µM; 360,000 compounds, 0.67% hits;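 active means compounds whose normalised, plate-corrected inhibition of enzyme fluorescence in the single-dose primary screen is 50% or more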;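 further: 0% = DMSO with enzyme and 100% = substrate without enzyme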
# Target sequence (P49327 whole entry, looked up, the tested form may be a part): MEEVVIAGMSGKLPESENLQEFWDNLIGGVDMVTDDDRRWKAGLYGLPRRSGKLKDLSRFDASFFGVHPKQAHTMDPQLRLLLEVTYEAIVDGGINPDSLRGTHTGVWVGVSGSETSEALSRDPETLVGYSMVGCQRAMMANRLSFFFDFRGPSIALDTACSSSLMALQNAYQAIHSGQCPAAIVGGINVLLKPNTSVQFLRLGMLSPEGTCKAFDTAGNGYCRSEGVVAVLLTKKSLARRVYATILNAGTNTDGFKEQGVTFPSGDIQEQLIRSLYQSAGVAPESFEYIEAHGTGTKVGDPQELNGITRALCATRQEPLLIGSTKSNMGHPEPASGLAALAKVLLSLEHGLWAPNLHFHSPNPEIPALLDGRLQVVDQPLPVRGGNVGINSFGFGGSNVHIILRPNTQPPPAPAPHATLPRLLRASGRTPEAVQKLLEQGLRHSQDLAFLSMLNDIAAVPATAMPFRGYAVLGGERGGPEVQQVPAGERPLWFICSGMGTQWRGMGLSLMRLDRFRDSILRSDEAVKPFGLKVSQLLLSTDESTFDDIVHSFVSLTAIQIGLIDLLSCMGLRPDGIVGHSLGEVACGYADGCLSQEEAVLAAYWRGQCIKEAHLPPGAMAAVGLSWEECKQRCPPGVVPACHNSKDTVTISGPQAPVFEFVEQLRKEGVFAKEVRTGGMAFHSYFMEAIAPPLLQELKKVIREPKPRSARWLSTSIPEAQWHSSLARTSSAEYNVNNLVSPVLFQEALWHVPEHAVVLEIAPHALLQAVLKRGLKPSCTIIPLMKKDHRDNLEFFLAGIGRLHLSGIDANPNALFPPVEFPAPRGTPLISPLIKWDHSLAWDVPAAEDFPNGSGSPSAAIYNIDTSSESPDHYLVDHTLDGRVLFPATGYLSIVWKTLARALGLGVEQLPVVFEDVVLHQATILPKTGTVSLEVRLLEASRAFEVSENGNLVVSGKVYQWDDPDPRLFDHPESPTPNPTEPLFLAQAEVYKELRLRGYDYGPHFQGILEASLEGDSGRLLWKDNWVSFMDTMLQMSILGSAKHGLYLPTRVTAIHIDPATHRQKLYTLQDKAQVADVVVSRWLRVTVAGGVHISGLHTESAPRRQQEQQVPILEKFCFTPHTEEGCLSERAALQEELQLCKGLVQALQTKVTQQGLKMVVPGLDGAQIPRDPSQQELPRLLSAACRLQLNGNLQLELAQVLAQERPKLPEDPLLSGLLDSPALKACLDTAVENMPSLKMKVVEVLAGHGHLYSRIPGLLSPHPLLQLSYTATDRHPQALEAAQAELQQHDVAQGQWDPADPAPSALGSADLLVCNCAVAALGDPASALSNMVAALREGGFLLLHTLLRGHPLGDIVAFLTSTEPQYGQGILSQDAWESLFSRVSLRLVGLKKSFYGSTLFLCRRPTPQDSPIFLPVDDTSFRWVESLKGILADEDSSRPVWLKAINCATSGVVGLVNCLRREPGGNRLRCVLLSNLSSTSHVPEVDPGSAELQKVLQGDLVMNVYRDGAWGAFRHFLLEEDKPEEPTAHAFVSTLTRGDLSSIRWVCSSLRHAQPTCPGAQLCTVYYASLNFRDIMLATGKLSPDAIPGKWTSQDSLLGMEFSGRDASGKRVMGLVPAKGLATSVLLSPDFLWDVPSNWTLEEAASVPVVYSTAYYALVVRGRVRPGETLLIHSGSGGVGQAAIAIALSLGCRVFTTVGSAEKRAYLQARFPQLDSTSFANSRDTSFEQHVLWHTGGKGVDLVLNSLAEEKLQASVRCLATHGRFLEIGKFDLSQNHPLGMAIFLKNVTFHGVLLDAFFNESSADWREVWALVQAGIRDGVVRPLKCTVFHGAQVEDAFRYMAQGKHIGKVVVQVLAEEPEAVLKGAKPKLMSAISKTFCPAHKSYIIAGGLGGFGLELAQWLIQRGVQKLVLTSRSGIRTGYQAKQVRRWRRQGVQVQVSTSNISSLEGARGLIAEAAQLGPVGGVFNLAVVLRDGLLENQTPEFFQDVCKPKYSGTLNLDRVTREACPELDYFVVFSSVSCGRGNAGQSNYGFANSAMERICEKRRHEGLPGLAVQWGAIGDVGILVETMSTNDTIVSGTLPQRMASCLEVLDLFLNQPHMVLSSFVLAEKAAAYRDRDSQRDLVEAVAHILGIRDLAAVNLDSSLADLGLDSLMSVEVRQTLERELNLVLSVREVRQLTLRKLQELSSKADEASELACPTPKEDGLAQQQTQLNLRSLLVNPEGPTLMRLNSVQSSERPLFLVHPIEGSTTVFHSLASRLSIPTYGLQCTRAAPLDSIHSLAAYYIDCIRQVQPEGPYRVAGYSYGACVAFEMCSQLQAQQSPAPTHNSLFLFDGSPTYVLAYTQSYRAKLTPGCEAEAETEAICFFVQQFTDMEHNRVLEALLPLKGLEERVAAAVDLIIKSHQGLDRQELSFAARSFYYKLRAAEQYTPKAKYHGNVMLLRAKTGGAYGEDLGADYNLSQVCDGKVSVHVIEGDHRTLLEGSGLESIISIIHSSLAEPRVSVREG
# Calpain2 inh: blocks pig calpain II enzyme activity; purified calpain II, fluorogenic peptide substrate, 30 min; inhibition, % at 16 µM; 220,000 compounds, 0.37% hits; AID 1236;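 active means inhibition above about 50%, limit read from the data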
# An asterisk follows results filed as active; i = inactive; ? = inconclusive; . = no result given.
SMILES,Runt-CBFb FRET,Runt-SMMHC FRET,RanGTP-Imp inh,FAS-TE inh,Calpain2 inh
O=C(NC(C(=O)N/N=C/c1c2ccccc2cc2ccccc12)c1n[nH]c(=O)c2ccccc12)c1ccccc1 (centres undefined),1,8,97*,35,-171
CSc1ccc(CN2CCC(C)(Oc3cccc(Cl)c3)C2)cc1 (centres undefined),.,.,.,10,.
O=[N+]([O-])c1ccc(-c2cn3nc(-c4ccccc4)c(-c4ccccc4)nc3n2)cc1,-130,81,42*,24,-16
COc1ccc(CCNC(=O)c2cc3c(=O)n4cccc(C)c4nc3n(Cc3ccncc3)c2=N)cc1,105*,132*,.,.,.
O=C(CN1CC[n+]2c(-c3cccs3)csc21)c1ccc(-c2ccccc2)cc1,3,-4,1,-132,58*
COc1ccc(CCCc2nnc(SCC(=O)Nc3ccc(OC)cc3)o2)cc1,2,7,-3,3,11
O=C(NCc1cccs1)C1CCCN(c2ncccn2)C1 (centres undefined),0,-3,-2,-8,-5
Cc1ccc(S(=O)(=O)C(C#N)c2nc3ccccc3nc2N2CCN(C)CC2)cc1C (centres undefined),14,46,94*,0,-44
CCCNC(=O)C1(C)CCCN(Cc2ccccc2Cl)C1 (centres undefined),.,.,.,-5,.
COCCNC(=O)/C(C#N)=C/c1c(N2CC(C)OC(C)C2)nc2ccccn2c1=O (centres undefined),48,82*,4,-10,-49
COc1c(OC)c2[nH]c(=O)cc3c4ccccc4n(c1=O)c23,.,.,157*,1,.
O=C(NC(C(=O)c1ccccc1)c1ccccc1)c1ccccc1 (centres undefined),.,.,.,4,.
CC(=Nc1ccc(C)cc1C)c1sc2ccccc2c1O,-17,-26,42*,6,2
C=CCNC(=O)c1cc2c(=O)n3cc(C)ccc3nc2nc1NCC1CCCO1 (centres undefined),19,60*,179*,.,-128
CC1(C)C([N+](=O)[O-])C(c2ccc(F)cc2)NC(c2ccc(F)cc2)C1[N+](=O)[O-] (centres undefined),-2,0,0,38,27
COc1ccccc1NC(=O)CNC(=O)c1ccccc1C,1,0,24*,-5,14
N=c1c(S(=O)(=O)c2ccc(F)cc2)cc2c(=O)n3ccccc3nc2n1CC1CCCO1 (centres undefined),.,.,175*,10,.
CC(C)(C)OC(=O)NCCCCCNC(=O)c1nc[nH]c1C(=O)NCC(=O)OCc1ccccc1,.,.,.,29,.
COc1ccc(CCN2CC(C(=O)N(C)Cc3ccc(C)o3)CCC2=O)cc1 (centres undefined),.,.,-1,-1,.
FC(F)(F)c1cccc(N2CCN(C(=S)NC3CCCC3)CC2)c1,0,0,-1,32,52*
CCCCNc1c(-c2ccc(SC(C)CC)cc2)nc2cnccn12 (centres undefined),.,.,.,55*,.
O=c1oc2c(CN3CCOCC3)c(O)c(Cl)cc2c2c1CCC2,104*,176*,.,-3,i
O=C(O)c1ccc(N/N=C/c2ccc(OC(=O)c3cccc(Cl)c3)cc2)cc1,1,0,-3,10,55*
O=C(C1CCC(=O)N(C2CCCC2)C1)N1CCN(Cc2cccc(F)c2)CC1 (centres undefined),.,.,-6,-4,.
CCCN1CC=C2C(C#N)=C(N)C(C#N)(C#N)C(c3cccc(OC)c3OC)C2C1 (centres undefined),94*,78*,104*,-14,-15
SMILES,Runt-CBFb FRET,Runt-SMMHC FRET,RanGTP-Imp inh,FAS-TE inh,Calpain2 inh
Cc1cc(N)c(NC2=CC(=O)CC(C)(C)C2)cc1C,0,-12,22*,-6,0
CCCCn1c(=O)c2ccccc2c2ccccc2c1=O,-1,-1,.,24,12
COc1ccccc1CNC(=O)COC(=O)c1cc(S(=O)(=O)N2CCOCC2)ccc1Cl,.,.,3,-1,.
COc1cc(/C=N/OCC(=O)Nc2cc(C)cc(C)c2)ccc1OCc1ccc(Cl)cc1,4,18,26*,31,7
CC1OC2(C)OC(=N)C1(C#N)C(C#N)(C#N)C2c1ccccc1 (centres undefined),30,50,23*,-8,-142
CS(=O)(=O)N(CC(=O)N/N=C/c1ccccc1C(=O)O)c1cccc(Cl)c1Cl,1,1,-3,-4,-6
CCN1CCc2c(sc(NC(=O)C3COc4ccccc4O3)c2C(N)=O)C1 (centres undefined),.,.,153*,-6,.
O=C(Nc1ccc(Cl)c(Cl)c1)Nc1ccccn1,.,.,-4,-2,.
O=C(CCN1C(=O)/C(=C/c2ccc3c(c2)OCO3)SC1=S)Nc1ccc(C(=O)O)cc1,.,.,-12,0,.
Cc1cccc2nc3c(nc12)CCCC3,.,.,-4,-5,.
Cc1cccn2c(=O)c3cc(C#N)c(=O)n(CC4CCCO4)c3nc12 (centres undefined),22,60*,.,.,i
Oc1ccc(-c2csc(Nc3ncccn3)n2)c(O)c1,3,-10,?,2,-22
CCN(CC(=O)Nc1ccc(C)c(S(=O)(=O)N2CCOCC2)c1)Cc1ccccc1,.,.,6,4,.
COc1ccc(N(CC(=O)N/N=C/c2ccc(N(C)C)cc2)S(=O)(=O)c2ccccc2)cc1,.,.,0,12,.
CSc1nc(SCC(=O)O)c2sc3nc(-c4ccccc4)c4c(c3c2n1)CCC4,38,-24,-2,40,90*
FC(F)(F)c1cc(-c2cccs2)nc2cc(-c3ccccc3)nn12,2,-3,46*,1,-285
O=C1COc2ccc(C(=O)COc3ccc(Cl)cc3Br)cc2N1,.,.,6,12,.
O=C(N/C(=C\c1ccc(Cl)cc1)C(=O)N1CCOCC1)c1ccc([N+](=O)[O-])cc1,-3,0,5,89*,31
CC[C@@H]1C(c2ccccc2)=NN(c2ccccc2)[C@H]1C(=O)N1CCOC1=O,.,.,.,4,.
CC1(c2ccccc2)CC(C)(C)N2C(=O)C3(C(C#N)=C(N)Oc4cc(O)ccc43)c3cccc1c32 (centres undefined),0,2,0,52*,-18
O=C(NCc1n[nH]c(=S)n1-c1ccccc1Cl)c1ccc(S(=O)(=O)N2CCCCC2)cc1,.,.,-5,-4,.
COCCCn1c(CCC(=O)O)ccc1-c1cccs1,22,126*,55*,-3,i
N#Cc1c(NC(=O)C2CC(c3ccccc3Cl)=NO2)sc2c1CCC2 (centres undefined),0,0,3,30,-38
CC(C)(C)N(Cc1ccccc1)C(=O)COC(=O)C1CC(=O)N(Cc2ccccc2)C1 (centres undefined),.,.,.,4,.
CCOC(=O)c1c(NC(=O)CCS(=O)(=O)c2ccccc2)sc2c1CCN(C)C2,.,.,126*,-28,.
CN1CCc2c(sc(NC(=O)Cc3ccc(F)cc3)c2C(N)=O)C1,.,.,131*,-4,.
COc1ccccc1N1CCN(C(=O)/C=C/c2cccc([N+](=O)[O-])c2)CC1,-1,-9,-2,43,12
Cc1ccc(S(=O)(=O)NNc2ccccc2)cc1,40,68*,-3,-5,5
